Calls of active or inactive are those of the source. The rule behind the calls is not given here.

These results are taken from ChEMBL document CHEMBL4428057, “Discovery, Synthesis, and Evaluation of 2,4-Diaminoquinazolines as a Novel Class of Pancreatic β-Cell-Protective Agents against Endoplasmic Reticulum (ER) Stress” (J Med Chem, 2016).

In assay [1] the target is T1, Eukaryotic translation initiation factor 2-alpha kinase 3 (Rattus norvegicus) (UniProt Q9Z1Z1).
T1 sequence (whole entry): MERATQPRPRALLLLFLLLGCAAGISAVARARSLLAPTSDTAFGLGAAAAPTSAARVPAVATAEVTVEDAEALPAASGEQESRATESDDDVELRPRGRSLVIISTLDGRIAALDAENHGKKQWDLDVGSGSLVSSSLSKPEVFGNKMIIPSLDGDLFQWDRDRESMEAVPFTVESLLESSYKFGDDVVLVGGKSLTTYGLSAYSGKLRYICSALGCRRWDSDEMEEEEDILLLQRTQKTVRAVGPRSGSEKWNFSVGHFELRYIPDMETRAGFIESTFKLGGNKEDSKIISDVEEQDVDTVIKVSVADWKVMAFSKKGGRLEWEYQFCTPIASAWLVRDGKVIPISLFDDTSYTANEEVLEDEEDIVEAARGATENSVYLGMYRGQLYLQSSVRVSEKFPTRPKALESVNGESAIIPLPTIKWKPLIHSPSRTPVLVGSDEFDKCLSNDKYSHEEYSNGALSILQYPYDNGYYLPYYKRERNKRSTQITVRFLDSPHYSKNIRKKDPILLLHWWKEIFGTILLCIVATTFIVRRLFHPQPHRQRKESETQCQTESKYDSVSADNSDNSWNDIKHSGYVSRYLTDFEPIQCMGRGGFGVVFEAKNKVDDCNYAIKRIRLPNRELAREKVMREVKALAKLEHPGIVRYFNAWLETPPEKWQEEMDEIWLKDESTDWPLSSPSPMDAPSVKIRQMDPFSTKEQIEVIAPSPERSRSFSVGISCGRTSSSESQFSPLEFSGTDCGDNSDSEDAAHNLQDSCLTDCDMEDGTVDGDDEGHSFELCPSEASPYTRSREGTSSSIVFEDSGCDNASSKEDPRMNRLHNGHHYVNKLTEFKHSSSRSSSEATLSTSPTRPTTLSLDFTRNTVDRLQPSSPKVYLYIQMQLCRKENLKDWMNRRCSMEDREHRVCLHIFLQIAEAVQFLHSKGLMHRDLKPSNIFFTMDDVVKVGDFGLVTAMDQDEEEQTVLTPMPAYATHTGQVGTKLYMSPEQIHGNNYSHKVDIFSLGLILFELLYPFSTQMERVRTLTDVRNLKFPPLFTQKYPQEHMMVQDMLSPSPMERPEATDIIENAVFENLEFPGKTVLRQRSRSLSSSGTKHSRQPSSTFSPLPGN
Nature of the assay: Inhibition of PERK pathway in rat INS-1 cells assessed as reduction in tunicamycin induced CHOP protein levels at 20 uM after 2 to 24 hrs by Western blot analysis. The class given is cell-based. In short, it runs like this: (§1)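 Western blots of INS-1 cells (8×10^5/60-mm dish) treated with Tm 0.1 µg/mL ± compound 20 µM or DMSO for the indicated times. Lysates with EDTA and phosphatase inhibitors; 20 µg protein on 7% SDS-PAGE, PVDF. Primary antibodies at 1:1000 against ATF4, CHOP, cleaved caspase 3 or PARP; α-tubulin loading control; HRP secondaries. Representative of 3 experiments.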

Assay [2] concerns INS1. Nature of the assay: Reversal of tunicamycin-induced suppression of PDX1 mRNA levels in rat INS-1 cells at 20 uM after 24 hrs by qRT-PCR method. The class given is functional, cell-based. In short, it runs like this:
(§2)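 INS-1 cells (4×10^5/well, 6-well plates) given Tm 0.1 µg/mL ± compound 20 µM or DMSO for 24 h. INS1, INS2, PDX1 and MafA mRNA measured by qRT-PCR with rat primers. Means of 3 replicate wells, representative of 3 independent experiments; SD.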

The subject of assay [3] is INS1. The experiment in a line: Protection against tunicamycin induced endoplasmic reticulum stress in rat INS-1 cells assessed as increase in cell viability at 2.5 to 20 uM after 72 hrs by MTT assay. In kind it is functional, cell-based. In short, it runs like this: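 INS-1 cells at 3×10^3/well in 384-well plates treated with Tm 0.1 µg/mL ± compound or DMSO for 72 h. MTT reagent for 3 h at 37 °C, crystal-dissolving solution for 4 h, absorbance at 570 nm. Means of 3 replicate wells, representative of 3 experiments, SD.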

Assay [4] concerns INS1. The experiment in a line: Reversal of tunicamycin induced caspase-3 cleavage in rat INS-1 cells at 20 uM after 2 to 24 hrs by Western blot analysis. In kind it is functional, cell-based. In short, it runs like this: as §1
The target in assay [5] is T2, Cyclic AMP-dependent transcription factor ATF-6 alpha (Rattus norvegicus) (UniProt G3V909).
T2 sequence (whole entry): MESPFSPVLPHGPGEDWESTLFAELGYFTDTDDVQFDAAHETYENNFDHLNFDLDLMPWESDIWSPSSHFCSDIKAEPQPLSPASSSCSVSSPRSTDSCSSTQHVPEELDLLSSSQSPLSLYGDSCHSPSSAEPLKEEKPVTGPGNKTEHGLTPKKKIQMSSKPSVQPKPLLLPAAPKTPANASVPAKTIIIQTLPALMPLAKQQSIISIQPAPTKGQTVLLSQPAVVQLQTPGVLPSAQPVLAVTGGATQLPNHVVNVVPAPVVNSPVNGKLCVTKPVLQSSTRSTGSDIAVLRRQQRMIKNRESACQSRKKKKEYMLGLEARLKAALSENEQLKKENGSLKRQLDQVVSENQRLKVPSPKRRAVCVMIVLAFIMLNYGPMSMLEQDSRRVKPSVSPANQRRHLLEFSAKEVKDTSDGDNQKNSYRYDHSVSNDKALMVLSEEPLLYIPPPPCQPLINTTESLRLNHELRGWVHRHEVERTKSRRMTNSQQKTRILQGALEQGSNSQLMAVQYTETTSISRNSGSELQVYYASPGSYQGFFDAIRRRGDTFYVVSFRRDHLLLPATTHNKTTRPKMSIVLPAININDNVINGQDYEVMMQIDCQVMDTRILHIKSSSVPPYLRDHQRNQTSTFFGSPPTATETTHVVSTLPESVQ
The experiment in a line: Inhibition of ATF6 in rat INS-1 cells assessed as suppression of tunicamycin induced Bip mRNA levels at 20 uM after 4 to 24 hrs by qRT-PCR method. The class given is cell-based. The procedure, abridged:
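INS-1 cells seeded at 4×10^5/well in 6-well plates, given Tm 0.1 µg/mL ± compound 20 µM or DMSO for the indicated times. Bip or GRP94 mRNA measured by qRT-PCR, expressed as fold-increase over untreated control. Means of 3 replicate wells, representative of 3 independent experiments.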

In assay [6] the test system is INS1. Nature of the assay: Reversal of tunicamycin-induced suppression of INS1 mRNA levels in rat INS-1 cells at 20 uM after 24 hrs by qRT-PCR method. In kind it is functional, cell-based. The procedure, abridged: as §2
In general terms: In qPCR the cycle at which signal appears reflects the starting amount.

The test system of assay [7] is Pancreatic beta cell. The experiment in a line: Decrease in tunicamycin induced apoptosis in human Beta cells assessed as […] insulin cells level at 10 uM after 48 hrs by TUNEL staining based confocal microscopy (reference value: 15%). In kind it is functional. Also on record: scale not given: the % may be the effect or the level left.
The subject of assay [8] is INS1. Nature of the assay: Suppression of tunicamycin impaired glucose-stimulated insulin secretion in rat INS-1 cells at 10 to 20 uM preincubated for 24 hrs followed by 25 mM glucose addition for 1 hr by ELISA. The class given is functional, cell-based. The procedure, abridged:
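INS-1 cells in 96-well plates given Tm 0.1 µg/mL plus compound for 24 h, preincubated 1 h in KRBH (pH 7.4, 2% BSA) with 2.5 mM glucose, then 1 h in 2.5 or 25 mM glucose. Secreted insulin by ELISA, corrected for total protein (Bradford); 2.5 mM glucose without Tm set to 1.0.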
Background: In an ELISA, binding on a coated surface is turned into a signal by an enzyme label.

Turning to `COc1ccc(CNc2nc(N3CCCCC3CO)nc3ccccc23)cc1` (racemic), the inhibition entry in assay [1] and in assay [5] was “Active” throughout. In addition, the outcome in assay [2], in assay [3], in assay [4], in assay [6] and in assay [8] was Active. The Activity in assay [7] is recorded as 3.5%.
